Experiment [1] deals with Plasmodium yoelii nigeriensis. The experiment can be described thus: Inhibition of heme oxygenase in Plasmodium yoelii nigeriensis isolated from infected mice (Mus musculus) (oral). The format is functional. In a few lines: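 Swiss albino mice carried P. yoelii nigeriensis tolerant to CQ up to 120 mg/kg. They received compound orally at 15 mg/kg body wt for 5 days. Parasites were then isolated from blood by density gradient centrifugation and saponin lysis, and enzyme inhibition was measured as percent inhibition.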

For a further experiment, the species on record is Mus musculus. The experiment can be described thus: In Vitro inhibition of Heme Oxygenase in Plasmodium yoelii (host) at concentration 50 uM. Type of experiment: functional. In outline:
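In vitro heme oxygenase, cell-free: post-mitochondrial fractions of P. yoelii parasites and of infected host liver. Test compounds at 10-100 µM were preincubated 10 min in the assay system before the enzyme reaction started. Activity was followed as bilirubin formation and expressed as % inhibition.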

In experiment [2] the test system is Plasmodium berghei. As to the kind of experiment: Evaluated for the Heme oxygenase (Values are mean +/- SD of 4 separate observations. Specific activity in nmol/h/mg protein) in chloroquine-resistant Plasmodium berghei. The format is functional. In outline: (§1)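 Mastomys carrying CQ-resistant P. berghei were dosed orally at 15 mg/kg for 10 days. Untreated CQ-resistant and CQ-sensitive parasites served as reference samples. Parasites were isolated by density-gradient centrifugation and saponin lysis. Heme oxygenase was followed as bilirubin formation in the post-mitochondrial fraction and expressed as nmol/h/mg protein.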

The test system of experiment [3] is Plasmodium berghei. As to the kind of experiment: Evaluated for the Heme oxygenase (Values are mean +/- SD of 4 separate observations. Specific activity in nmol/h/mg protein) in chloroquine-resistant Plasmodium berghei which is treated with 15 mg/kg body weight of compound for 10 days; NA denotes no activity. The format is functional, organism-based. Set-up: dose 15 mg/kg. In outline:
as §1

Experiment [4] has as its system Plasmodium yoelii. As to the kind of experiment: Evaluated for the Heme oxygenase in chloroquine-resistant Plasmodium yoelii. Type of experiment: functional.
In experiment [5] the test system is Plasmodium berghei. As to the kind of experiment: In vivo antimalarial activity as parasitemia at day 10 in chloroquine-resistant Plasmodium berghei infected Mastomys coucha at 15 mg/kg; range 20-22%. The format is functional.
The test system of experiment [6] is Plasmodium yoelii. The experiment can be described thus: In vivo parasitaemia at day 17 in chloroquine-resistant Plasmodium yoelii nigeriensis infected Swiss Albino mice (Mus musculus); Not active. Type of experiment: functional, organism-based.
The test system of experiment [7] is Plasmodium yoelii. As to the kind of experiment: In vivo resistance reversal agent in chloroquine-resistant Plasmodium yoelii nigerienses infected Swiss Albino mice (Mus musculus). Parasitemia observed on day 6-10 of treatment in Group III NI denotes nil inhibition. Type of experiment: functional, organism-based.
Experiment [8] has as its system Plasmodium yoelii. As to the kind of experiment: In vivo antimalarial activity as pretreatment parasitemia in chloroquine-resistant Plasmodium yoelii nigerienses infected Swiss Albino mice (Mus musculus); range 1-2%. The format is functional.
Experiment [9] relates to Plasmodium berghei. As to the kind of experiment: In vivo antimalarial activity as parasitemia at day 17 in-chloroquine-resistant Plasmodium berghei infected Mastomys coucha treated to day 10; No inhibition. The format is functional, organism-based.
Experiment [10] relates to Plasmodium berghei. As to the kind of experiment: In vivo antimalarial activity as parasitemia at day 17 in chloroquine-resistant Plasmodium berghei infected Mastomys coucha treated to day 10; range 25-30%. Type of experiment: functional.
Experiment [11] concerns Plasmodium berghei. The experiment can be described thus: In vivo pretreatment parasitemia in chloroquine-resistant Plasmodium berghei infected Mastomys coucha; range 4-5%. Type of experiment: functional.
The subject of experiment [12] is Plasmodium berghei. As to the kind of experiment: Heme content in chloroquine-resistant Plasmodium berghei. Type of experiment: functional.
The subject of experiment [13] is Plasmodium berghei. As to the kind of experiment: Hemozoin formation in chloroquine-resistant Plasmodium berghei.
In experiment [14] the test system is Plasmodium berghei. As to the kind of experiment: Hemozoin formation in chloroquine-resistant Plasmodium berghei at 15 mg/kg for 10 days.
Experiment [15] deals with Plasmodium berghei. As to the kind of experiment: In vivo resistance reversal after 1 month in chloroquine-resistant Plasmodium berghei infected Mastomys coucha at 15 mg/kg on day 10; No inhibition.

Calls of active or inactive are those of the source. The rule behind the calls is not given here.

For orientation: Inhibition means the relative decrease from the control value, in per cent. A lower Inhibition goes with a weak effect. A word on the inhibition: it is the change of the read-out against control, counted positive when it falls. A higher inhibition goes with a response far below the control. Compound `CCN(CC)CCCN1CC/C(=C\c2ccc(OC)cc2)C1` yielded an Inhibition in experiment [1] of 100%. This compound registered an inhibition in the experiment listed under Mus musculus of 21%. Moreover, the Mean was 80.2 nM/h/mg in the experiment with Plasmodium berghei [2]; 102 nM/h/mg in the experiment with Plasmodium yoelii [4]; 60.3 pmol/mg in the experiment with Plasmodium berghei [12]; 51.4 pmol/mg with Plasmodium berghei [13]; 71.1 pmol/mg in the experiment with Plasmodium berghei [14]. The NA result with Plasmodium berghei [3] is “inactive”. Also, the Parasites is on record as 22% in the experiment with Plasmodium berghei [5], 2% in the experiment with Plasmodium yoelii [8], more than 30% with Plasmodium berghei [10] and 5% in the experiment on Plasmodium berghei [11]. Besides, the NI result in the experiment with Plasmodium yoelii [6], in the experiment with Plasmodium yoelii [7], in the experiment with Plasmodium berghei [9] and with Plasmodium berghei [15] was “No inhibition” throughout.

(Values after ChEMBL document CHEMBL1133641, “A new class of potential chloroquine-resistance reversal agents for Plasmodia: syntheses and biological evaluation of 1-(3'-diethylaminopropyl)-3-(substituted phenylmethylene)pyrrolidines” (2000).)
